ChEMBL document CHEMBL4346662, “Synthesis of novel 7-azaindole derivatives containing pyridin-3-ylmethyl dithiocarbamate moiety as potent PKM2 activators and PKM2 nucleus translocation inhibitors” (Eur J Med Chem, 2019)
One block for each compound: values may come before it. Active and inactive are the calls of the source. The calls are words filed in the database; no cut-off is given here.

What was measured:
[1] = biological target: T1, Pyruvate kinase PKM (Homo sapiens, UniProt P14618); test: Activation of human recombinant His-tagged PKM2 expressed in Escherichia coli assessed as maximal activity using PEP as substrate measured at 30 sec between 3 and 6 mins in presence of […] by fluorescent pyruvate kinase-lactate dehydrogenase coupled assay relative to control
Procedure, shortened: (§1)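 Pyruvate kinase activity read by fluorescent pyruvate kinase–lactate dehydrogenase coupled assay; AC50 and maximal activation are means of at least two determinations.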
Target sequence in this assay (P14618 2-531 limits assumed): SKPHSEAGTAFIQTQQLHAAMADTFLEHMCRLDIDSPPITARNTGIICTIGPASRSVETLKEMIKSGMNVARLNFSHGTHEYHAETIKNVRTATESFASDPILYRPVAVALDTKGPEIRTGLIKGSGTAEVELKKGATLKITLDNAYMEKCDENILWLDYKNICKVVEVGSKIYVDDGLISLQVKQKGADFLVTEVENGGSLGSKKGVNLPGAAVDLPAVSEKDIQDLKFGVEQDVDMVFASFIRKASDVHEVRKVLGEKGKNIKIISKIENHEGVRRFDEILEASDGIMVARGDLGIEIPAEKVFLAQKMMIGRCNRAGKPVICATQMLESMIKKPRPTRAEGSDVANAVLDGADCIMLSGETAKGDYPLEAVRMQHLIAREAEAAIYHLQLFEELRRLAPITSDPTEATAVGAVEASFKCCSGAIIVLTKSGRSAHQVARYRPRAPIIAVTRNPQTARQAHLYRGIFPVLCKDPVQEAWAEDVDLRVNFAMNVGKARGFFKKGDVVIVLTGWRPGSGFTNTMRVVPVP

[2] = tested on: NCI-H1299; test: Antiproliferative activity against human H1299 cells assessed as reduction in cell growth incubated for 72 hrs by CellTiter-Glo assay; type: functional, cell-based; conditions: NCI-H1299, 72 h
Procedure, shortened: (§2)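 Cells (H1299 in RPMI 1640; HCT116 and A375 in DMEM; 10% FBS, 37 °C, 5% CO2) plated at 2000 per well, left 24 h, then exposed to ten concentrations or DMSO for 72 h. CellTiter-Glo added, 30 min at room temperature in dark, luminescence read. IC50 fitted from triplicate experiments.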

[3] = tested on: HCT-116; test: Antiproliferative activity against human HCT116 cells assessed as reduction in cell growth incubated for 72 hrs by CellTiter-Glo assay; type: functional, cell-based; conditions: HCT-116, 72 h; procedure, shortened: as §2
[4] = tested on: A-375; test: Antiproliferative activity against human A375 cells assessed as reduction in cell growth incubated for 72 hrs by CellTiter-Glo assay; type: functional, cell-based; conditions: A-375, 72 h; procedure, shortened: as §2
[5] = biological target: T1, Pyruvate kinase PKM; test: Activation of human recombinant His-tagged PKM2 expressed in Escherichia coli using PEP as substrate measured at 30 sec between 3 and 6 mins in presence of […] by fluorescent pyruvate kinase-lactate dehydrogenase coupled assay; procedure, shortened: as §1
Target sequence in this assay (P14618 whole entry): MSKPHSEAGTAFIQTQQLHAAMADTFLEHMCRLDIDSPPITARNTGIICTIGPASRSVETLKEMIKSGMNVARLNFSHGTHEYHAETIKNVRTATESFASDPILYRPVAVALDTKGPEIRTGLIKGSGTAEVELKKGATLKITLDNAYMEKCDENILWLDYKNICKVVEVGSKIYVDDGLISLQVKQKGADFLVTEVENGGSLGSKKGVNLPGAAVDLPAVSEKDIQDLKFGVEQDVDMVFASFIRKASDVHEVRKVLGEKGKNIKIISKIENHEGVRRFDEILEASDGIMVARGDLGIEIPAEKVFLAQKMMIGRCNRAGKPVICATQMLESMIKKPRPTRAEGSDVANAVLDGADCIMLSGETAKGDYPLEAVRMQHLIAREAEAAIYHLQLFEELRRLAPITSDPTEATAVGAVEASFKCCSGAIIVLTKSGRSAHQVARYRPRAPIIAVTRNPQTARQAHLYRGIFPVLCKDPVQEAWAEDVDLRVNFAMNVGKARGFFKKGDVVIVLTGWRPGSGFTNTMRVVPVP

[6] = Cytotoxicity against human HELF cells assessed as reduction in cell viability incubated for 72 hrs by CellTiter-Glo assay; type: cell-based
[7] = tested on: A-375; test: Antitumor activity in human A375 cells xenografted in BALB/C mouse assessed as reduction in tumor volume at 50 mg/kg, po bid for 14 days measured on day 22; type: functional, organism-based
Procedure, shortened: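 Male BALB/c athymic nude mice, six weeks old, 18–20 g, inoculated subcutaneously with A375 cells (5×10^7 cells/mL in DMEM, 0.2 mL). At 100–300 mm³ (7 days), randomized, n = 6 per group, dosed orally bid for 14 days; vehicle 0.5% CMCNa. Tumor volume ((width)²×length/2) and body weight measured 2–3 times weekly; tumors excised and weighed at day 22.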

[8] = tested on: A-375; test: Induction of apoptosis in human A375 cells assessed as viable cells level at 1 uM incubated for 24 hrs by AnnexinV-FITC/propidium iodide staining-based flow cytometric analysis (reference value: 89.51%); type: functional
Procedure, shortened: (§3)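 A375 cells seeded at 6×10^5 per well, grown 24 h, then given fresh medium with compound for 24 h. Harvested by trypsinization, washed twice in ice-cold PBS, stained with Annexin V-FITC/PI and analysed by flow cytometry. Annexin V+/PI− scored early, Annexin V+/PI+ late apoptotic, double-negative live.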

[9] = tested on: A-375; test: Induction of apoptosis in human A375 cells assessed as early apoptotic cells level at 1 uM incubated for 24 hrs by AnnexinV-FITC/propidium iodide staining-based flow cytometric analysis (reference value: 2.89%); type: functional; procedure, shortened: as §3
[10] = tested on: A-375; test: Induction of apoptosis in human A375 cells assessed as necrotic cells level at 2 uM incubated for 24 hrs by AnnexinV-FITC/propidium iodide staining-based flow cytometric analysis (reference value: 0.96%); type: functional; procedure, shortened: as §3
[11] = Cytotoxicity against human HELF cells assessed as reduction in cell viability at 20 uM incubated for 72 hrs by CellTiter-Glo assay relative to control; type: cell-based; conditions: read-out: INH
[12] = tested on: A-375; test: Induction of autophagy in human A375 cells assessed as increase inLC3B spot area at 1 to 4 uM incubated for 24 hrs by immunoflourescence assay; type: functional, cell-based
Procedure, shortened: (§4)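 A375 cells seeded at 60% per well, then treated with compound or DMSO for 24 h. Fixed in 3% PFA/0.1% glutaraldehyde, blocked overnight at 4 °C, immunostained with rabbit anti-LC3B plus Hoechst 33258. High content imaging quantified cytoplasmic LC3B intensity and LC3B spot area.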

[13] = tested on: A-375; test: Induction of apoptosis in human A375 cells assessed as viable cells level at 4 uM incubated for 24 hrs by AnnexinV-FITC/propidium iodide staining-based flow cytometric analysis (reference value: 89.51%); type: functional; procedure, shortened: as §3
[14] = tested on: A-375; test: Induction of apoptosis in human A375 cells assessed as necrotic cells level at 4 uM incubated for 24 hrs by AnnexinV-FITC/propidium iodide staining-based flow cytometric analysis (reference value: 0.96%); type: functional; procedure, shortened: as §3
[15] = tested on: A-375; test: Anti-migration activity against human A375 cells assessed as inhibition of cell migration speed incubated for 24 hrs; type: functional, cell-based
Procedure, shortened: (§5)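 A375 cells seeded at 60% per well, grown 24 h, then given six concentrations or DMSO. Migration speed and accumulated distance tracked in real time by live-cell high content imaging (Operetta) over 24 h. Data from triplicate experiments.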

[16] = tested on: A-375; test: Induction of apoptosis in human A375 cells assessed as late apoptotic cells level at 2 uM incubated for 24 hrs by AnnexinV-FITC/propidium iodide staining-based flow cytometric analysis (reference value: 6.64%); type: functional; procedure, shortened: as §3
[17] = tested on: A-375; test: Induction of apoptosis in human A375 cells assessed as necrotic cells level at 1 uM incubated for 24 hrs by AnnexinV-FITC/propidium iodide staining-based flow cytometric analysis (reference value: 0.96%); type: functional; procedure, shortened: as §3
[18] = biological target: T1, Pyruvate kinase PKM; test: Inhibition of nuclear translocation of PKM2 in human A375 cells assessed as retardation of in nuclear accumulation of PKM2 at 1 to 4 uM incubated for 12 hrs by Hoechst staining-based immunofluorescent microscopic analysis; type: cell-based
Procedure, shortened: (§6)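 A375 cells seeded at 60% per well, grown 24 h at 37 °C, then treated with three concentrations, DMSO or NZT for 24 h (12 h in a separate run). Fixed 10 min in 3% PFA/0.1% glutaraldehyde, blocked overnight at 4 °C (3% BSA, 0.2% Triton X-100), stained with rabbit anti-PKM2 2 h, then secondary plus Hoechst 33258 1 h. Imaged on Operetta high content system; cytoplasmic fluorescence intensity quantified.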
Target sequence in this assay (P14618 2-531 limits assumed): as the sequence (P14618 2-531 limits assumed) above

[19] = tested on: A-375; test: Induction of apoptosis in human A375 cells assessed as apoptotic cells at 1 to 4 uM incubated for 24 hrs by AnnexinV-FITC/propidium iodide staining-based flow cytometric analysis relative to control; type: functional, cell-based; procedure, shortened: as §3
[20] = tested on: A-375; test: Induction of apoptosis in human A375 cells assessed as late apoptotic cells level at 1 uM incubated for 24 hrs by AnnexinV-FITC/propidium iodide staining-based flow cytometric analysis (reference value: 6.64%); type: functional; procedure, shortened: as §3
[21] = tested on: A-375; test: Induction of apoptosis in human A375 cells assessed as early apoptotic cells level at 4 uM incubated for 24 hrs by AnnexinV-FITC/propidium iodide staining-based flow cytometric analysis (reference value: 2.89%); type: functional; procedure, shortened: as §3
[22] = Toxicity in BALB/C mouse xenografted with human A375 cells assessed as reduction in body weight at 50 mg/kg, po bid for 14 days measured on day 22; conditions: in vivo, 336 h
[23] = tested on: A-375; test: Inhibition of nuclear translocation of PKM2 in human A375 cells assessed as cell death of PKM2 at 4 uM incubated for 24 hrs by Hoechst staining-based fluorescent microscopic analysis; type: functional
[24] = tested on: A-375; test: Induction of apoptosis in human A375 cells assessed as late apoptotic cells level at 4 uM incubated for 24 hrs by AnnexinV-FITC/propidium iodide staining-based flow cytometric analysis (reference value: 6.64%); type: functional; procedure, shortened: as §3
[25] = tested on: A-375; test: Anti-migration activity against human A375 cells assessed as inhibition of cell migration distance incubated for 24 hrs; type: functional, cell-based; procedure, shortened: as §5
[26] = Cytotoxicity against mouse C2C12 cells assessed as reduction in cell viability at 20 uM incubated for 72 hrs by CellTiter-Glo assay relative to control; type: cell-based; conditions: read-out: INH
[27] = biological target: Serine/threonine-protein kinase B-raf (Homo sapiens) (UniProt P15056); test: Inhibition of B-raf (unknown origin) at 10 uM
Procedure, shortened: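 B-raf tested by single-point binding at 10 μM.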

[28] = tested on: A-375; test: Induction of apoptosis in human A375 cells assessed as early apoptotic cells level at 2 uM incubated for 24 hrs by AnnexinV-FITC/propidium iodide staining-based flow cytometric analysis (reference value: 2.89%); type: functional; procedure, shortened: as §3
[29] = tested on: C2C12; test: Cytotoxicity against mouse C2C12 cells assessed as reduction in cell viability incubated for 72 hrs by CellTiter-Glo assay; type: cell-based; conditions: C2C12, 72 h
[30] = organism: Homo sapiens; test: Inhibition of nuclear translocation of PKM2 in human A375 cells assessed as retardation of in nuclear accumulation of PKM2 at 1 to 4 uM incubated for 24 hrs by Hoechst staining-based immunofluorescent microscopic analysis; type: cell-based; procedure, shortened: as §6
[31] = tested on: A-375; test: Induction of autophagy in human A375 cells assessed as increase in LC3-1 to LC3-2 transition at 1 to 4 uM incubated for 24 hrs by immunoflourescence assay; type: functional, cell-based; procedure, shortened: as §4
[32] = tested on: A-375; test: Induction of apoptosis in human A375 cells assessed as viable cells level at 2 uM incubated for 24 hrs by AnnexinV-FITC/propidium iodide staining-based flow cytometric analysis (reference value: 89.51%); type: functional; procedure, shortened: as §3
[33] = tested on: A-375; test: Cytotoxicity in human A375 cells assessed as reduction in cel viability at 4 uM incubated for 24 hrs; type: functional, cell-based

Serine/threonine-protein kinase B-raf (Homo sapiens), sequence (P15056 whole entry): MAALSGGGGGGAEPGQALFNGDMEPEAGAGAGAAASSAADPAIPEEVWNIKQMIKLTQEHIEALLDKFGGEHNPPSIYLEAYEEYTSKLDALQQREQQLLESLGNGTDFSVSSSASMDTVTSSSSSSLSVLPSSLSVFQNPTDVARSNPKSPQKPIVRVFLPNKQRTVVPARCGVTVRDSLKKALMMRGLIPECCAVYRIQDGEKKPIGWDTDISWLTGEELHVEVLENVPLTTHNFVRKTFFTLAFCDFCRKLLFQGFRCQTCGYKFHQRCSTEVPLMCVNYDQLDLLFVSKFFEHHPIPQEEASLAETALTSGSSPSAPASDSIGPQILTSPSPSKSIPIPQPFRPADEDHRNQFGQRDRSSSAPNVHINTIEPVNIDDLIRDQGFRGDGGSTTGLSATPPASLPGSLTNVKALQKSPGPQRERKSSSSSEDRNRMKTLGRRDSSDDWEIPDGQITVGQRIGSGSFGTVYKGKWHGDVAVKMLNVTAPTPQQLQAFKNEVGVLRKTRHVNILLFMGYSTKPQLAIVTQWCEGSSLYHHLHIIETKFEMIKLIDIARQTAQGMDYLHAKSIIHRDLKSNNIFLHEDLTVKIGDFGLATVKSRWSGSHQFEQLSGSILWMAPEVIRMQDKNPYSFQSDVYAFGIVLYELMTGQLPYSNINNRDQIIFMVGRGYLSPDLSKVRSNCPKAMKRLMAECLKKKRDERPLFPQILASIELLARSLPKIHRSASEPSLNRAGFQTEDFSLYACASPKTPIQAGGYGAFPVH

Structure (SMILES): O=C(CCSC(=S)NCc1cccnc1)c1cnn2ncccc12
- %max [1]: 44%
- IC50 [2]: 1760 nM
- IC50 [3]: 1520 nM
- IC50 [4]: 330 nM
- AC50 ([5]; read-out: AC50): 220 nM

Structure (SMILES): O=C(CCSC(=S)NCc1cccnc1)c1c[nH]c2nccc(C3CC3)c12
- %max [1]: inactive
- AC50 [5]: Not Active

Structure (SMILES): O=C(CCSC(=S)NCc1cccnc1)c1c[nH]c2nccc(-c3ccccc3)c12
- %max [1]: 28%
- AC50 ([5]; read-out: AC50): 2170 nM

Structure (SMILES): O=C(CCSC(=S)NCc1cccnc1)c1cn(CC(F)F)c2ncccc12
- IC50 [6]: > 20000 nM
- Activity [7]: Active
- Activity [8]: 86.39%
- %max [1]: 149%
- Activity [9]: 3.95%
- Activity [10]: 2.11%
- cytotoxicity at 72 h, 20 µM [11]: 10%
- Activity [12]: Dose-dependent effect
- Activity [13]: 67.24%
- IC50 [2]: 2280 nM
- Activity [14]: 4.45%
- Activity [15]: Dose-dependent effect
- Activity [16]: 6.98%
- Activity [17]: 1.57%
- IC50 [3]: 710 nM
- Activity [18]: Active
- Activity [19]: Dose-dependent effect
- Activity [20]: 8.09%
- Activity [21]: 18.55%
- Activity [22]: Non-Toxic
- inhibition [23]: Active
- Activity [24]: 9.76%
- Activity [25]: Dose-dependent effect
- cytotoxicity at 72 h, 20 µM [26]: 46%
- inhibition [27]: 41%
- IC50 [4]: 280 nM
- Activity [28]: 14.01%
- IC50 [29]: > 20000 nM
- inhibition [30]: Dose-dependent effect
- Activity [31]: Dose-dependent effect
- AC50 ([5]; read-out: AC50): 2670 nM
- Activity [32]: 76.9%
- Activity [33]: Active

Structure (SMILES): O=C(CCSC(=S)NCc1cccnc1)c1c(-c2ccccc2)nn2ncccc12
- %max [1]: 148%
- IC50 [2]: > 10000 nM
- IC50 [3]: 9080 nM
- IC50 [4]: 2770 nM
- AC50 ([5]; read-out: AC50): 450 nM

Structure (SMILES): O=C(CCSC(=S)NCc1cccnc1)c1cnn2ccccc12
- %max [1]: 23%
- AC50 ([5]; read-out: AC50): > 20000 nM

Further lines, results first:

- %max [1]: 71%
- IC50 [2]: 8870 nM
- IC50 [3]: 6160 nM
- IC50 [4]: 3380 nM
- AC50 ([5]; read-out: AC50): 180 nM
Structure (SMILES): O=C(CCSC(=S)NCc1cccnc1)c1c[nH]c2ncc(Cl)cc12

- %max [1]: 83%
- IC50 [2]: > 10000 nM
- IC50 [3]: 4900 nM
- IC50 [4]: 1990 nM
- AC50 ([5]; read-out: AC50): 610 nM
Structure (SMILES): O=C(CCSC(=S)NCc1cccnc1)c1c[nH]c2nccc(Br)c12

- %max [1]: inactive
- AC50 [5]: Not Active
Structure (SMILES): Cc1ccc2c(C(=O)CCSC(=S)NCc3cccnc3)c[nH]c2n1

- %max [1]: 24%
- AC50 ([5]; read-out: AC50): > 20000 nM
Structure (SMILES): C#Cc1ccnc2[nH]cc(C(=O)CCSC(=S)NCc3cccnc3)c12
